Measurements taken from ChEMBL document CHEMBL1146217, “Growth inhibition of Mycobacterium bovis, Mycobacterium tuberculosis and Mycobacterium avium in vitro: effect of 1-beta-D-2'-arabinofuranosyl and 1-(2'-deoxy-2'-fluoro-beta-D-2'-ribofuranosyl) pyrimidine nucleoside analogs” (J Med Chem, 2007).
Converted amounts (≈) assume the structure as drawn.

Columns and labels:
Type in all cases: functional
Settings in all cases: variant bovis BCG
[1] = tested on: Mycobacterium tuberculosis; experiment: Antimycobacterial activity against Mycobacterium bovis BCG at 100 ug/mL by microplate Alamar blue assay
How it was run: (§1)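 MABA with M. bovis BCG, M. tuberculosis H37Ra or M. avium ATCC 25291. DMSO stocks (10 mg/mL) diluted in 7H9GC; final inoculum 2.5 × 10⁵ CFU/mL. Incubated 6 days, then alamar blue plus Tween 80 added and read by fluorescence after about 24 h. […]. Tested in triplicate at 100, 50, 10 and 1 µg/mL; two experiments, mean reported.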

[2] = tested on: Mycobacterium tuberculosis; experiment: Antimycobacterial activity against Mycobacterium bovis BCG at 50 ug/mL by microplate Alamar blue assay; how it was run: as §1
[3] = tested on: Mycobacterium tuberculosis; experiment: Antimycobacterial activity against Mycobacterium bovis BCG by microplate Alamar blue assay
How it was run: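 Same alamar blue microplate setup (7H9GC, 2.5 × 10⁵ CFU/mL, 6 days, then dye read after about 24 h), using 2-fold compound dilutions. MIC90 is the lowest concentration giving about 90% inhibition relative to bacteria-only wells after background subtraction. Visual MIC is the lowest concentration preventing the blue-to-pink change.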

[4] = tested on: Mycobacterium tuberculosis; experiment: Antimycobacterial activity against Mycobacterium bovis BCG at 10 ug/mL by microplate Alamar blue assay; how it was run: as §1
[5] = tested on: Mycobacterium tuberculosis; experiment: Antimycobacterial activity against Mycobacterium bovis BCG at 1ug/mL by microplate Alamar blue assay; how it was run: as §1

CCCCCC#Cc1cn([C@@H]2O[C@H](CO)[C@@H](O)[C@H]2F)c(=O)[nH]c1=O gave an inhibition at 100 µg/mL [1] of 50%.

Compound O=C(O)/C=C/c1cn([C@@H]2O[C@H](CO)[C@@H](O)[C@@H]2O)c(=O)[nH]c1=O has an inhibition at 100 µg/mL [1] of 0%.

For CCCCCCCCCCCCC#Cc1cn([C@@H]2O[C@H](CO)[C@@H](O)[C@@H]2O)c(=O)[nH]c1=O, the inhibition at 50 µg/mL [2] was 100%, the inhibition at 100 µg/mL [1] was 100% and the MIC90 [3] was 10 µg/mL (≈ 22.9 µM). The inhibition at 10 µg/mL [4] was 50%.

CCCCCCCCCCCC#Cc1cn([C@@H]2O[C@H](CO)[C@@H](O)[C@H]2F)c(=O)[nH]c1=O gave an inhibition at 1 µg/mL [5] of 90%, an inhibition at 50 µg/mL [2] of 100% and an inhibition at 100 µg/mL [1] of 100%. It also gave an MIC90 [3] of 1 µg/mL (≈ 2.36 µM) and an inhibition at 10 µg/mL [4] of 100%.

CCCCCCCCCCCCC#Cc1cn([C@@H]2O[C@H](CO)[C@@H](O)[C@H]2F)c(=O)[nH]c1=O gave an inhibition at 50 µg/mL [2] of 100%, an inhibition at 100 µg/mL [1] of 100% and an MIC90 [3] of 10 µg/mL (≈ 22.8 µM). For the same compound, the inhibition at 10 µg/mL [4] was 50%.

O=c1[nH]c(=O)n([C@@H]2O[C@H](CO)[C@@H](O)[C@@H]2O)cc1Br was tested, and the inhibition at 100 µg/mL [1] was 0%.

Compound CCCCCCCCCCC#Cc1cn([C@@H]2O[C@H](CO)[C@@H](O)[C@@H]2O)c(=O)[nH]c1=O has an inhibition at 1 µg/mL [5] of 75%, an inhibition at 50 µg/mL [2] of 100% and an inhibition at 100 µg/mL [1] of 100%. For the same compound, the MIC90 [3] was 1 µg/mL (≈ 2.45 µM) and the inhibition at 10 µg/mL [4] was 100%.

For O=c1[nH]c(=O)n([C@@H]2O[C@H](CO)[C@@H](O)[C@@H]2O)cc1Cl, the inhibition at 100 µg/mL [1] was 0%.

Compound O=c1[nH]c(=O)n([C@@H]2O[C@H](CO)[C@@H](O)[C@@H]2O)cc1C(O)C(Cl)Cl (some centres not stated) has an inhibition at 100 µg/mL [1] of 0%.

Compound Cc1cn([C@@H]2O[C@H](CO)[C@@H](O)[C@H]2F)c(=O)[nH]c1=S has an inhibition at 100 µg/mL [1] of 25%.

Work on O=c1[nH]c(=O)n([C@@H]2O[C@H](CO)[C@@H](O)[C@H]2F)cc1Br yielded an inhibition at 100 µg/mL [1] of 0%.

O=c1[nH]c(=O)n([C@@H]2O[C@H](CO)[C@@H](O)[C@@H]2O)cc1C(O)C(Br)Br (some centres not stated) was tested, and the inhibition at 100 µg/mL [1] was 0%.

Cc1cn([C@@H]2O[C@H](CO)[C@@H](O)[C@@H]2O)c(=O)[nH]c1=S was tested, and the inhibition at 100 µg/mL [1] was 0%.

CCOC(=O)/C=C/c1cn([C@@H]2O[C@H](CO)[C@@H](O)[C@H]2F)c(=O)[nH]c1=O gave an inhibition at 100 µg/mL [1] of 0%.

With CO[C@H]1/C=C/O[C@@]2(C)Oc3c(C)c(O)c4c(O)c(c(/C=N/N5CCN(C)CC5)c(O)c4c3C2=O)NC(=O)/C(C)=C\C=C\[C@H](C)[C@H](O)[C@@H](C)[C@@H](O)[C@@H](C)[C@H](OC(C)=O)[C@@H]1C [RIFAMPIN] the MIC90 [3] was 0.5 µg/mL (≈ 0.608 µM).

For CCCCCCCCCCC#Cc1cn([C@@H]2O[C@H](CO)[C@@H](O)[C@H]2F)c(=O)[nH]c1=O, the inhibition at 1 µg/mL [5] was 70%, the inhibition at 50 µg/mL [2] was 100% and the inhibition at 100 µg/mL [1] was 100%. The MIC90 [3] was 1 µg/mL (≈ 2.44 µM) and the inhibition at 10 µg/mL [4] was 100%.

Work on CCCCCC#Cc1cn([C@@H]2O[C@H](CO)[C@@H](O)[C@@H]2O)c(=O)[nH]c1=O yielded an inhibition at 100 µg/mL [1] of 25%.

O=C(O)/C=C/c1cn([C@@H]2O[C@H](CO)[C@@H](O)[C@H]2F)c(=O)[nH]c1=O was tested, and the inhibition at 100 µg/mL [1] was 0%.

Compound O=c1[nH]c(=S)ccn1[C@@H]1O[C@H](CO)[C@@H](O)[C@H]1F has an inhibition at 100 µg/mL [1] of 25%.

CCCCCCCCC#Cc1cn([C@@H]2O[C@H](CO)[C@@H](O)[C@H]2F)c(=O)[nH]c1=O gave an inhibition at 1 µg/mL [5] of 30%, an inhibition at 50 µg/mL [2] of 75% and an inhibition at 100 µg/mL [1] of 100%. It also gave an MIC90 [3] of 50 µg/mL (≈ 131 µM) and an inhibition at 10 µg/mL [4] of 50%.

For CCOC(=O)C(Cl)C(O)c1cn([C@@H]2O[C@H](CO)[C@@H](O)[C@H]2F)c(=O)[nH]c1=O (some centres not stated), the inhibition at 100 µg/mL [1] was 0%.

CCOC(=O)/C=C/c1cn([C@@H]2O[C@H](CO)[C@@H](O)[C@@H]2O)c(=O)[nH]c1=O gave an inhibition at 100 µg/mL [1] of 0%.

In the case of O=c1[nH]c(=S)ccn1[C@@H]1O[C@H](CO)[C@@H](O)[C@@H]1O, the inhibition at 100 µg/mL [1] is reported as 0%.

Work on CCCc1ccc(C#Cc2cn([C@@H]3O[C@H](CO)[C@@H](O)[C@@H]3O)c(=O)[nH]c2=O)cc1 yielded an inhibition at 50 µg/mL [2] of 50%, an inhibition at 100 µg/mL [1] of 100% and an MIC90 [3] of 100 µg/mL (≈ 259 µM).

For O=c1[nH]c(=O)n([C@@H]2O[C@H](CO)[C@@H](O)[C@@H]2O)cc1C(O)CI (some centres not stated), the inhibition at 100 µg/mL [1] was 0%.

Compound O=c1[nH]c(=O)n([C@@H]2O[C@H](CO)[C@@H](O)[C@H]2F)cc1Cl has an inhibition at 50 µg/mL [2] of 50% and an inhibition at 100 µg/mL [1] of 50%.

Compound CCOC(=O)C(Br)C(O)c1cn([C@@H]2O[C@H](CO)[C@@H](O)[C@H]2F)c(=O)[nH]c1=O (some centres not stated) has an inhibition at 100 µg/mL [1] of 0%.

Work on CCCCCCCCCCCC#Cc1cn([C@@H]2O[C@H](CO)[C@@H](O)[C@@H]2O)c(=O)[nH]c1=O yielded an inhibition at 50 µg/mL [2] of 100%, an inhibition at 100 µg/mL [1] of 100% and an MIC90 [3] of 10 µg/mL (≈ 23.7 µM). For the same compound, the inhibition at 10 µg/mL [4] was 50%.

For O=C(O)C(I)C(O)c1cn([C@@H]2O[C@H](CO)[C@@H](O)[C@H]2F)c(=O)[nH]c1=O (some centres not stated), the inhibition at 100 µg/mL [1] was 0%.

Compound CCCCCCCCC#Cc1cn([C@@H]2O[C@H](CO)[C@@H](O)[C@@H]2O)c(=O)[nH]c1=O has an inhibition at 50 µg/mL [2] of 50%, an inhibition at 100 µg/mL [1] of 100% and an MIC90 [3] of 100 µg/mL (≈ 263 µM). The inhibition at 10 µg/mL [4] was 30%.

COC(CI)c1cn([C@@H]2O[C@H](CO)[C@@H](O)[C@@H]2O)c(=O)[nH]c1=O (some centres not stated) showed an inhibition at 100 µg/mL [1] of 0%.
